Measurements collected from several papers.
Compare with care: the assays were run in different laboratories.
IGF1R: Insulin-like growth factor 1 receptor (IGF1R, Homo sapiens, UniProt P08069)
IGF1R phosphorylated: Insulin-like growth factor 1 receptor, phosphorylated (IGF1R, Homo sapiens, UniProt P08069)

SMILES	target	effect on	action	technique	tested at	measurement	value
O=C(CSc1nc2nccnc2c(=O)n1CCc1ccccc1)Nc1nccs1	IGF1R	enzyme activity	inhibitor	–	10 µM	inhibition	12%
CNCc1ccc(-c2cc(-c3nc(-c4ccc(S(=O)(=O)C(C)C)cc4)cnc3N)on2)cc1	IGF1R	enzyme activity	inhibitor	–	2 µM	inhibition	2%
CC/C(=N\NC(=O)NCc1cccc(O)c1)c1ccc(O)c(C)c1O	IGF1R	enzyme activity	inhibitor	–	0.1 µM	inhibition	3%
N#Cc1ccc(Nc2ccc3[nH]c(=O)[nH]c3c2)c(Cl)c1	IGF1R	cell-free assay	–	competition with immobilised ligand	1 µM	remaining binding	99%
COc1cc2nccc(Oc3ccc(NC(=O)c4c5n(n(-c6ccc(F)cc6)c4=O)CCCC5)cc3)c2cc1OC	IGF1R	enzyme activity	inhibitor	–	0.1 µM	inhibition	16%
O=C(NCc1ncc(C(F)(F)F)cc1Cl)c1ccc2c(c1)C1(CCS(=O)(=O)CC1)[C@@H](C1CC1)N2S(=O)(=O)c1ccc(F)cc1	IGF1R	cell-free assay	–	competition with immobilised ligand	1 µM	remaining binding	88%
COc1cc2ncnc(Nc3ccc(Oc4ccccc4)c(C)c3C)c2cc1OC	IGF1R	enzyme activity	inhibitor	–	1 µM	inhibition	2%
Cc1nccc(COC(=O)N2C[C@@H]3[C@@H](CNC(=O)c4ccc5[nH]nnc5c4)[C@@H]3C2)n1	IGF1R	cell-free assay	–	competition with immobilised ligand	1 µM	remaining binding	93%
Nc1ncnc2occ(-c3ccc(NC(=O)Nc4cc(C(F)(F)F)ccc4F)cc3)c12	IGF1R	cell-free assay	–	–	20 µM	remaining signal	13%
N#CCCc1ccc2c(c1)-c1[nH]c3ccc([N+](=O)[O-])cc3c1CC(=O)N2	IGF1R	cell-free assay	–	–	0.5 µM	remaining signal	92.2%
CN1CC(Oc2cnc(C#N)cc2-c2ccn3nc(NC(=O)C4CC4)cc3c2)C1	IGF1R phosphorylated	enzyme activity	inhibitor	–	1 µM	inhibition	-13%
Cc1ccc(C(=O)NCc2ccsc2)cc1C#Cc1cn(C(C)C)c2ncnc(N)c12	IGF1R phosphorylated	enzyme activity	inhibitor	–	1 µM	activity vs control	136%
Cc1cc(NC(=O)c2cccc3cc(-c4cccc5[nH]nc(N)c45)ccc23)ccc1F	IGF1R	enzyme activity	inhibitor	–	0.1 µM	activity vs control	143%
CCN(CC)CCNC(=O)c1c(C)[nH]c(/C=C2\C(=O)Nc3ccc(F)cc32)c1C	IGF1R	enzyme activity	inhibitor	–	0.3 µM	inhibition	4%
CNC(=O)c1ccc(Nc2ncc(C(F)(F)F)c(NCc3nccnc3N(C)S(C)(=O)=O)n2)cc1	IGF1R	cell-free assay	–	competition with immobilised ligand	0.1 µM	remaining binding	84%
CNC(=O)c1cc(Oc2ccc(NC(=O)Nc3ccc(Cl)c(C(F)(F)F)c3)cc2)ccn1	IGF1R	enzyme activity	inhibitor	–	0.3 µM	inhibition	-3%
Cc1cc(-n2nc(Cc3cc(F)cc(C(F)(F)F)c3)nc2C)ccc1C(N)=O	IGF1R	cell-free assay	–	competition with immobilised ligand	1 µM	remaining binding	98%
Cc1ccc(C(=O)Nc2ccc(CN3CCN(C)CC3)c(C(F)(F)F)c2)cc1C#Cc1cnc2cccnn12	IGF1R	cell-free assay	–	–	23.5 nM	remaining signal	84%
CCCS(=O)(=O)Nc1ccc(F)c(C(=O)c2c[nH]c3ncc(-c4ccc(Cl)cc4)cc23)c1F	IGF1R	enzyme activity	inhibitor	–	1 µM	inhibition	< 10%
Nc1c(C(=O)NCc2ccc(C(=O)NCCCC3CCCCC3)cc2)cnn1-c1ccccc1	IGF1R	cell-free assay	–	competition with immobilised ligand	0.1 µM	remaining binding	98%
O=C1NC(=O)c2cc(Nc3ccc(F)cc3)c(Nc3ccc(F)cc3)cc21	IGF1R	cell-free assay	–	–	0.5 µM	remaining signal	102%
